Laboratory results: ChEMBL document CHEMBL1123708, “Resolved cis- and trans-2-amino-5-methoxy-1-methyltetralins: central dopamine receptor agonists and antagonists” (1987)
Calls of active or inactive are those of the source. The calls are words filed in the database; no cut-off is given here.

Columns and labels:
[1] = target: T1, Dopamine receptor (Rattus norvegicus) (UniProt P25115+P19020+P30729+P18901+P61169); assay: Ability to displace the Dopamine receptor agonist DiPr-5,6-ADTN from rat striatal binding sites in vivo at a dose of 13 uM/kg by subcutaneous administration; type: organism-based
Rattus norvegicus [2] = assay: Induced locomotor stimulation in non pre-treated rats by 13 umol/kg s.c. administration.; type: functional
Rattus norvegicus [3] = assay: In vivo DOPA accumulation in reserpine pretreated rat limbic system by subcutaneous administration.; type: functional; settings: sc
How it was run: (§1)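 Rats received reserpine (5 mg/kg sc) 18 h, test drug sc 60 min and NSD 1015 (100 mg/kg ip) 30 min before death, with saline controls. Limbic or striatal DOPA was measured. Dose for half-maximal decrease was estimated from 4-7-dose curves (n = 3-5), minimal level as % of control.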

Rattus norvegicus [4] = assay: In vivo DOPA accumulation in reserpine pretreated rat striatum system by subcutaneous administration.; type: functional; settings: sc; how it was run: as §1
Rattus norvegicus [5] = assay: Locomotory activity was determined in non pretreated rats at a dose of 52 umol/kg by subcutaneous administration.; type: functional
How it was run: (§2)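 Untreated rats received test drug sc 5 min before a 30-min session in photocell motility meters, with accumulated counts recorded. Activity is expressed as percent of saline controls, mean ± SEM, n = 3-5. Gross behaviour was observed through a semitransparent mirror. Differences from saline controls were assessed by Student's t test.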

Rattus norvegicus [6] = assay: Locomotory activity was determined in reserpine pretreated rats at a dose of 52 umol/kg by subcutaneous administration. Value is the accumulation counts/30 min; type: functional
How it was run: (§3)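 Rats were given reserpine 5 mg/kg sc 18 h beforehand, then test drug sc immediately before the activity session. Motor activity was recorded by photocells in motility meters as accumulated counts over 30 min, mean ± SEM, n = 3-4. Gross behaviour was watched for signs of stimulation. Reserpine-only controls were included.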

Rattus norvegicus [7] = assay: Locomotory activity was determined in non pretreated rats at a dose of 3.2 umol/kg by subcutaneous administration; type: functional; how it was run: as §2
Rattus norvegicus [8] = assay: Change in rectal temperature induced by DiPr-5,6-ADTN at a dose of 13 umol/kg of compound by subcutaneous administration; type: functional
How it was run: (§4)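 Rats received DiPr-5,6-ADTN (0.25 μmol/kg sc) 100 min and test compound sc 40 min before death. Rectal temperature change (°C) was recorded between 60 and 100 min after DiPr-5,6-ADTN. Values are mean ± SEM, n = 4, with Student's t test vs DiPr-5,6-ADTN alone.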

[9] = target: T1, Dopamine receptor (Rattus norvegicus); assay: In vivo displacement of DiPr-5,6-ADTN from Dopamine receptors in rat striatum; type: organism-based
[10] = target: T1, Dopamine receptor (Rattus norvegicus); assay: Ability to displace the Dopamine receptor agonist DiPr-5,6-ADTN from rat striatal binding sites in vivo at a dose of 52 uM/kg by subcutaneous administration; type: organism-based
Rattus norvegicus [11] = assay: Change in rectal temperature induced by DiPr-5,6-ADTN at a dose of 3.2 umol/kg of compound by subcutaneous administration; type: functional; how it was run: as §4
Rattus norvegicus [12] = assay: ((+)-UH-232) induced locomotor stimulation was determined in non pretreated rats at a dose of 3.2 umol/kg by subcutaneous administration; type: functional
Rattus norvegicus [13] = assay: Change in rectal temperature induced by DiPr-5,6-ADTN at a dose of 204 umol/kg of compound by subcutaneous administration; type: functional; how it was run: as §4
Rattus norvegicus [14] = assay: In vivo DOPA accumulation in non pre-treated rat limbic system following s.c. administration.; type: functional; settings: sc
How it was run: (§5)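 Rats without pretreatment received test drug sc 65 min and NSD 1015 (100 mg/kg ip) 30 min before death, with saline controls. DOPA was measured in limbic or striatal tissue. Dose for half-maximal change was estimated from 4-5-dose curves (n = 3-5), maximal level as % of control.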

Rattus norvegicus [15] = assay: In vivo DOPA accumulation in non pre-treated rat striatal system following s.c. administration.; type: functional; settings: sc; how it was run: as §5
Rattus norvegicus [16] = assay: Induced locomotor stimulation was determined in non pretreated rats at a dose of 204 umol/kg by subcutaneous administration; type: functional
Rattus norvegicus [17] = assay: Induced locomotor stimulation was determined in non pretreated rats at a dose of 52 uM/kg by subcutaneous administration; type: functional; how it was run: as §2
Rattus norvegicus [18] = assay: In vivo DOPA accumulation in reserpine pretreated rat limbic system by subcutaneous administration; I denotes inactive; type: functional, organism-based; how it was run: as §1
Rattus norvegicus [19] = assay: In vivo DOPA accumulation in reserpine pretreated rat striatum system by subcutaneous administration; I denotes inactive; type: functional, organism-based; how it was run: as §1
Rattus norvegicus [20] = assay: Induced locomotor stimulation in non pre-treated rats by 52 umol/kg s.c. administration.; type: functional
Rattus norvegicus [21] = assay: Change in rectal temperature induced by DiPr-5,6-ADTN at a dose of 52 umol/kg of compound by subcutaneous administration; type: functional; how it was run: as §4
[22] = target: T1, Dopamine receptor (Rattus norvegicus); settings: 13 uM
[23] = target: T1, Dopamine receptor (Rattus norvegicus); settings: 204 uM
[24] = target: T1, Dopamine receptor (Rattus norvegicus); assay: Ability to displace the DA receptor agonist DiPr-5,6-ADTN from rat striatal binding sites in vivo at a dose of 40 uM/kg by subcutaneous administration; type: organism-based
[25] = target: T1, Dopamine receptor (Rattus norvegicus); assay: Ability to displace the Dopamine receptor agonist DiPr-5,6-ADTN from rat striatal binding sites in vivo at a dose of 10 uM/kg by subcutaneous administration; type: organism-based
Rattus norvegicus [26] = assay: Change in rectal temperature induced by DiPr-5,6-ADTN at a dose of 40 umol/kg of compound by subcutaneous administration; type: functional; how it was run: as §4
Rattus norvegicus [27] = assay: Change in rectal temperature induced by DiPr-5,6-ADTN at a dose of 10 umol/kg of compound by subcutaneous administration; type: functional; how it was run: as §4
Rattus norvegicus [28] = assay: In vivo DOPA accumulation in reserpine pretreated rat limbic system by subcutaneous administration; type: functional; settings: sc; how it was run: as §1
Rattus norvegicus [29] = assay: In vivo DOPA accumulation in reserpine pretreated rat striatum system by subcutaneous administration; type: functional; settings: sc; how it was run: as §1
Rattus norvegicus [30] = assay: Locomotory activity was determined in reserpine pretreated rats at a dose of 3.2 umol/kg by subcutaneous administration. Value is the accumulation counts/30 min; type: functional; how it was run: as §3
Rattus norvegicus [31] = assay: Locomotory activity was determined in non pretreated rats at a dose of 13.4 umol/kg by subcutaneous administration; type: functional; how it was run: as §2
Rattus norvegicus [32] = assay: Induced locomotor stimulation was determined in non pretreated rats at a dose of 52 umol/kg by subcutaneous administration; type: functional; how it was run: as §2
[33] = target: T1, Dopamine receptor (Rattus norvegicus); assay: Ability to displace the Dopamine receptor agonist DiPr-5,6-ADTN from rat striatal binding sites in vivo at a dose of 52 umol/kg by subcutaneous administration; type: organism-based
Rattus norvegicus [34] = assay: ((+)-UH-232) induced locomotor stimulation was determined in non pretreated rats at a dose of 204 umol/kg by subcutaneous administration; type: functional
Rattus norvegicus [35] = assay: ((+)-UH-232) induced locomotor stimulation was determined in non pretreated rats at a dose of 52 umol/kg by subcutaneous administration; type: functional
Rattus norvegicus [36] = assay: Induced locomotor stimulation was determined in non pretreated rats at a dose of 13 umol/kg by subcutaneous administration; type: functional

Row | SMILES | Activity (Rattus norvegicus [2]) [%] | Activity (Rattus norvegicus [6]) [counts/30 min] | Activity (Rattus norvegicus [7]) [%] | Body temp change (Rattus norvegicus [8]) [°C] | Binding [9] [%] | Binding [10] [%] | ED50 (Rattus norvegicus [14]) [µmol/kg] | ED50 (Rattus norvegicus [15]) [µmol/kg] | Activity (Rattus norvegicus [20]) [%] | Body temp change (Rattus norvegicus [21]) [°C] | other results
1 | CCCN(CCC)[C@H]1CCc2c(O)cccc2[C@@H]1C | 92 | 19 | 79 | -0.83 |  |  |  |  |  |  | Binding [1]: 91%; ED50 (Rattus norvegicus [3]): 7.3 µmol/kg; ED50 (Rattus norvegicus [4]): 7.9 µmol/kg; Activity (Rattus norvegicus [5]): 74%
2 | CCCN(CCC)[C@@H]1CCc2c(OC)cccc2[C@@H]1C | 78 | 4 | 152 | 1.4 | 83 | 34 | 12.8 | 9.6 | 70 | 0.45 | Body temp change (Rattus norvegicus [11]): -0.03 °C; Activity (Rattus norvegicus [12]): 105%; Body temp change (Rattus norvegicus [13]): 0.45 °C; Activity (Rattus norvegicus [16]): 22%; Activity (Rattus norvegicus [17]): 24%; ED50 (Rattus norvegicus [18]): inactive; ED50 (Rattus norvegicus [19]): inactive; Binding [22]: 61%; Binding [23]: 31%
3 | CCCN(CCC)[C@H]1CCc2c(O)cccc2[C@H]1C |  |  | 65 |  |  |  | 0.84 | 0.84 |  |  | Binding [24]: 37%; Binding [25]: 90%; Body temp change (Rattus norvegicus [26]): -0.2 °C; Body temp change (Rattus norvegicus [27]): 0.1 °C; ED50 (Rattus norvegicus [28]): 0.3 µmol/kg; ED50 (Rattus norvegicus [29]): 0.34 µmol/kg; Activity (Rattus norvegicus [30]): 121 counts/30 min; Activity (Rattus norvegicus [31]): 171%
4 | CCN(CC)[C@@H]1CCc2c(OC)cccc2[C@@H]1C | 40 |  | 100 | 1.2 | 44 | 28 | 5.5 | 2.9 | 46 | 1.4 | Activity (Rattus norvegicus [32]): 14%
5 | CCCN[C@@H]1CCc2c(OC)cccc2[C@@H]1C |  |  | 132 |  | 85 |  | 4.6 | 4.4 | 159 |  | Binding [33]: 41%; Activity (Rattus norvegicus [34]): 29%; Activity (Rattus norvegicus [35]): 54%; Temperature (Rattus norvegicus [13]): 0.47 °C; Activity (Rattus norvegicus [36]): 95%; Temperature (Rattus norvegicus [21]): 1.05 °C; Temperature (Rattus norvegicus [8]): 1.3 °C
